# Measured values as given in ChEMBL document CHEMBL4715736, “Identification of anticancer agents based on the thieno[2,3-b]pyridine and 1H-pyrazole molecular scaffolds” (2016).
# What was measured:
# Assay type in all cases: functional
# [1] = test system: A549; test: Growth inhibition of human A549/ATCC cells assessed as cell growth at 0.01 uM incubated for 48 hrs by sulforhodamine B assay relative to control; details: read-out: Activity
# Outline: (§1)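 NCI Developmental Therapeutics Program NCI60 panel. Compounds that were active in the 10 µM one-dose screen went on to dose–response testing. Growth at each concentration is expressed relative to untreated control (100%). GI50 (concentration giving 50% of maximal inhibition of proliferation) and TGI (concentration giving total growth inhibition) were derived from the curves.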
# [2] = test system: SK-MEL-5; test: Growth inhibition of human SK-MEL-5 cells assessed as cell growth at 0.01 uM incubated for 48 hrs by sulforhodamine B assay relative to control; details: read-out: Activity
# [3] = test system: MDA-MB-468; test: Growth inhibition of human MDA-MB-468 cells incubated for 48 hrs by sulforhodamine B assay; details: for CC50: read-out: LC50 (the source's name)
# Outline: (§2)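 NCI60 panel at the NCI Developmental Therapeutics Program. Only compounds active in the 10 µM screen went to dose-response testing. GI50, the concentration giving 50% of maximal inhibition of proliferation, and TGI, the concentration giving total growth inhibition, were derived from the dose-response curves.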
# [4] = test system: OVCAR-4; test: Growth inhibition of human OVCAR-4 cells assessed as cell growth at 0.01 uM incubated for 48 hrs by sulforhodamine B assay relative to control; details: read-out: Activity
# [5] = test system: HCC 2998; test: Growth inhibition of human HCC 2998 cells assessed as cell growth at 0.1 uM incubated for 48 hrs by sulforhodamine B assay relative to control; details: read-out: Activity; outline: as §1
# [6] = test system: SR; test: Growth inhibition of human SR cells assessed as cell growth at 0.01 uM incubated for 48 hrs by sulforhodamine B assay relative to control; details: read-out: Activity
# [7] = test system: Malme-3M; test: Growth inhibition of human Malme-3M cells assessed as cell growth at 1 uM incubated for 48 hrs by sulforhodamine B assay relative to control; details: read-out: Activity
# [8] = test system: COLO 205; test: Growth inhibition of human COLO 205 cells assessed as cell growth at 1 uM incubated for 48 hrs by sulforhodamine B assay relative to control; details: read-out: Activity; outline: as §1
# [9] = test system: UACC-62; test: Growth inhibition of human UACC-62 cells assessed as cell growth at 0.1 uM incubated for 48 hrs by sulforhodamine B assay relative to control; details: read-out: Activity
# [10] = test system: HCT-15; test: Growth inhibition of human HCT-15 cells incubated for 48 hrs by sulforhodamine B assay; outline: as §2
# [11] = test system: HCT-116; test: Growth inhibition of human HCT-116 cells assessed as cell growth at 1 uM incubated for 48 hrs by sulforhodamine B assay relative to control; details: read-out: Activity
# [12] = test system: Hs-578T; test: Growth inhibition of human Hs-578T cells incubated for 48 hrs by sulforhodamine B assay; details: for CC50: read-out: LC50 (the source's name); outline: as §2
# [13] = test system: KM12; test: Growth inhibition of human KM12 cells assessed as cell growth at 100 uM incubated for 48 hrs by sulforhodamine B assay relative to control; details: read-out: Activity
# [14] = test system: NCI-H322M; test: Growth inhibition of human NCI-H322M cells assessed as cell growth at 1 uM incubated for 48 hrs by sulforhodamine B assay relative to control; details: read-out: Activity
# [15] = test system: HOP-92; test: Growth inhibition of human HOP-92 cells assessed as cell growth at 100 uM incubated for 48 hrs by sulforhodamine B assay relative to control; details: read-out: Activity
# [16] = test system: PC-3; test: Growth inhibition of human PC-3 cells assessed as cell growth at 0.01 uM incubated for 48 hrs by sulforhodamine B assay relative to control; details: read-out: Activity
# [17] = test system: NCI-H226; test: Growth inhibition of human NCI-H226 cells assessed as cell growth at 1 uM incubated for 48 hrs by sulforhodamine B assay relative to control; details: read-out: Activity
# [18] = test system: SK-MEL-2; test: Growth inhibition of human SK-MEL-2 cells incubated for 48 hrs by sulforhodamine B assay
# Outline: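 NCI DTP 60-line human tumour panel. Dose-response curves were run only for ligands active in the initial 10 µM screen. GI50 (concentration giving 50% of maximal inhibition of proliferation) and TGI (concentration giving total growth inhibition) were derived from these curves.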
# [19] = test system: MDA-MB-231; test: Growth inhibition of human MDA-MB-231 cells assessed as cell growth at 100 uM incubated for 48 hrs by sulforhodamine B assay relative to control; details: read-out: Activity
# [20] = test system: PC-3; test: Growth inhibition of human PC-3 cells assessed as cell growth at 0.1 uM incubated for 48 hrs by sulforhodamine B assay relative to control; details: read-out: Activity
# [21] = test system: LOX IMVI; test: Growth inhibition of human LOX IMVI cells assessed as cell growth at 0.1 uM incubated for 48 hrs by sulforhodamine B assay relative to control; details: read-out: Activity
# [22] = test system: NCI-H23; test: Growth inhibition of human NCI-H23 cells assessed as cell growth at 0.1 uM incubated for 48 hrs by sulforhodamine B assay relative to control; details: read-out: Activity
# [23] = test system: M14; test: Growth inhibition of human M14 cells incubated for 48 hrs by sulforhodamine B assay; outline: as §2
# [24] = test system: ACHN; test: Growth inhibition of human ACHN cells incubated for 48 hrs by sulforhodamine B assay; details: for CC50: read-out: LC50 (the source's name); outline: as §1
# [25] = test system: A549; test: Growth inhibition of human A549/ATCC cells assessed as cell growth at 0.1 uM incubated for 48 hrs by sulforhodamine B assay relative to control; details: read-out: Activity; outline: as §1
# [26] = test system: HCT-15; test: Growth inhibition of human HCT-15 cells assessed as cell growth at 0.1 uM incubated for 48 hrs by sulforhodamine B assay relative to control; details: read-out: Activity
# [27] = test system: NCI-H522; test: Growth inhibition of human NCI-H522 cells assessed as cell growth at 0.01 uM incubated for 48 hrs by sulforhodamine B assay relative to control; details: read-out: Activity
# [28] = test system: OVCAR-8; test: Growth inhibition of human OVCAR-8 cells assessed as cell growth at 0.01 uM incubated for 48 hrs by sulforhodamine B assay relative to control; details: read-out: Activity
# [29] = test system: SF-295; test: Growth inhibition of human SF-295 cells assessed as cell growth at 0.1 uM incubated for 48 hrs by sulforhodamine B assay relative to control; details: read-out: Activity
# [30] = test system: COLO 205; test: Growth inhibition of human COLO 205 cells assessed as cell growth at 0.01 uM incubated for 48 hrs by sulforhodamine B assay relative to control; details: read-out: Activity; outline: as §1
# [31] = test system: CAKI-1; test: Growth inhibition of human CAKI-1 cells incubated for 48 hrs by sulforhodamine B assay; details: for CC50: read-out: LC50 (the source's name); outline: as §1
# [32] = test system: 786-0; test: Growth inhibition of human 786-0 cells incubated for 48 hrs by sulforhodamine B assay; details: for CC50: read-out: LC50 (the source's name); outline: as §1
# [33] = test system: KM12; test: Growth inhibition of human KM12 cells assessed as cell growth at 1 uM incubated for 48 hrs by sulforhodamine B assay relative to control; details: read-out: Activity
# [34] = test system: CAKI-1; test: Growth inhibition of human CAKI-1 cells assessed as cell growth at 1 uM incubated for 48 hrs by sulforhodamine B assay relative to control; details: read-out: Activity; outline: as §1
# [35] = test system: HOP-62; test: Growth inhibition of human HOP-62 cells assessed as cell growth at 0.1 uM incubated for 48 hrs by sulforhodamine B assay relative to control; details: read-out: Activity
smiles,measurement,setting,value
Cc1cc(C)c(NC(=O)c2sc3nc4c(cc3c2N)CN(Cc2ccccc2)CC4)c(C)c1,growth at 0.01 µM,[1],96%
same,growth at 0.01 µM,[2],98%
same,GI50,[3],1.78 µM
same,TGI,[3],88.7 µM
same,CC50,[3],> 100 µM
same,growth at 0.01 µM,[4],93%
same,growth at 0.1 µM,[5],98%
same,growth at 0.01 µM,[6],100%
same,growth at 1 µM,[7],76%
same,growth at 1 µM,[8],95%
same,growth at 0.1 µM,[9],97%
same,GI50,[10],2.12 µM
same,LC50,[10],> 100 µM
same,TGI,[10],> 100 µM
same,growth at 1 µM,[11],79%
same,GI50,[12],2.66 µM
same,TGI,[12],65.9 µM
same,CC50,[12],> 100 µM
same,growth at 100 µM,[13],-9%
same,growth at 1 µM,[14],102%
same,growth at 100 µM,[15],-7%
same,growth at 0.01 µM,[16],94%
same,growth at 1 µM,[17],78%
same,GI50,[18],5.59 µM
same,LC50,[18],> 100 µM
same,TGI,[18],> 100 µM
same,growth at 100 µM,[19],-11%
same,growth at 0.1 µM,[20],93%
same,growth at 0.1 µM,[21],105%
same,growth at 0.1 µM,[22],103%
same,GI50,[23],2.89 µM
same,LC50 (concentration killing 50% of cells),[23],> 100 µM
same,TGI,[23],31.5 µM
same,GI50,[24],6.31 µM
same,TGI,[24],> 100 µM
same,CC50,[24],> 100 µM
same,growth at 0.1 µM,[25],96%
same,growth at 0.1 µM,[26],93%
same,growth at 0.01 µM,[27],96%
same,growth at 0.01 µM,[28],101%
same,growth at 0.1 µM,[29],92%
same,growth at 0.01 µM,[30],94%
same,GI50,[31],2.81 µM
same,TGI,[31],> 100 µM
same,CC50,[31],> 100 µM
same,GI50,[32],3.48 µM
same,TGI,[32],> 100 µM
same,CC50,[32],> 100 µM
same,growth at 1 µM,[33],87%
same,growth at 1 µM,[34],76%
CCc1ccccc1NC(=O)c1sc2nc3c(cc2c1N)C(=O)CCC3,growth at 0.01 µM,[1],97%
same,growth at 0.01 µM,[2],96%
same,GI50,[3],0.209 µM
same,TGI,[3],44.7 µM
same,CC50,[3],> 100 µM
same,growth at 0.01 µM,[4],89%
same,growth at 0.1 µM,[5],96%
same,growth at 0.01 µM,[6],100%
same,growth at 1 µM,[7],50%
same,growth at 1 µM,[8],-34%
same,GI50,[10],0.349 µM
same,LC50,[10],> 100 µM
same,TGI,[10],> 100 µM
same,growth at 1 µM,[11],27%
same,growth at 0.1 µM,[35],82%
same,GI50,[12],0.302 µM
same,TGI,[12],> 100 µM
same,CC50,[12],> 100 µM
same,growth at 100 µM,[13],13%
same,growth at 1 µM,[14],40%
same,growth at 100 µM,[15],-6%
same,growth at 1 µM,[17],63%
same,LC50,[18],> 100 µM
same,TGI,[18],> 100 µM
same,growth at 100 µM,[19],4%
same,growth at 0.1 µM,[21],95%
same,GI50,[23],0.291 µM
same,LC50 (concentration killing 50% of cells),[23],> 100 µM
same,TGI,[23],> 100 µM
same,GI50,[24],0.0188 µM
same,TGI,[24],> 100 µM
same,CC50,[24],> 100 µM
same,growth at 0.1 µM,[25],88%
same,growth at 0.1 µM,[26],74%
same,growth at 0.01 µM,[27],106%
same,growth at 0.01 µM,[28],98%
same,growth at 0.1 µM,[29],76%
same,growth at 0.01 µM,[30],102%
same,GI50,[31],0.504 µM
same,TGI,[31],> 100 µM
same,CC50,[31],> 100 µM
same,GI50,[32],0.578 µM
same,TGI,[32],≥ 100 µM
same,CC50,[32],> 100 µM
same,growth at 1 µM,[33],21%
same,growth at 1 µM,[34],33%
